Laboratory results: PMC4304477 (Journal of the American Chemical Society, 2014)

What was measured:
[1] = test system: AmpC β-lactamase production; settings: background statement, no reference given; cited from earlier work
[2] = test system: PBPs, including PBP4; settings: background statement, no reference given; cited from earlier work
[3] = test system: P. aeruginosa PBP4; assay type: biochemical
How it was run: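 His-tagged P. aeruginosa PBP4 (residues 23–476) was expressed in E. coli Lemo21(DE3), passed twice over a chelating column and dialysed into 50 mM Tris pH 7.6, 0.5 M NaCl. It was used within 5 days and quantified by A280 (ε 62 005 M–1cm–1). Synthetic substrate at 0.125–5 mM was reacted in 50 mM Tris, 0.1 M NaCl, pH 7.6, 25 °C. After 30 min, one volume of 0.2% TFA was added. D-Ala-loss products were quantified by C18 HPLC against an internal standard to give steady-state kcat and Km.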

Compound | AmpC β-lactamase induction [1] | PBP inhibition [2] | kcat comparison in words ([3]; 18 vs 19, pH 7.6, 25 °C) | turnover product ([3]; PBP4, t = 30 min, LC/MS TIC, comparison with authentic synthetic 31)
CO[C@@]1(NC(=O)Cc2cccs2)C(=O)N2C(C(=O)O)=C(COC(N)=O)CS[C@@H]21 [cefoxitin] | a high inducer of AmpC β-lactamase production | inhibits PBPs, including PBP4 |  | 
NAM-L-Ala-D-γ-Glu-meso-DAP-D-Ala-D-Ala [Compound 18] |  |  | slightly higher than for 19 | This new peak was proven to be compound 31
